Data as given in ChEMBL document CHEMBL4304739, “Discovery of 3-(Indol-5-yl)-indazole Derivatives as Novel Myeloid Differentiation Protein 2/Toll-like Receptor 4 Antagonists for Treatment of Acute Lung Injury” (J Med Chem, 2019).
The source made the active and inactive calls.

How the values were obtained:
[1] = target: Serine/threonine-protein kinase PLK4 (Homo sapiens) (UniProt O00444); test: Inhibition of wild-type human partial length PLK4 (M1 to S273 residues) expressed in mammalian expression system at 1 uM by Kinomescan method
Chain of Serine/threonine-protein kinase PLK4 (Homo sapiens) (O00444 whole entry, the tested form may be a part): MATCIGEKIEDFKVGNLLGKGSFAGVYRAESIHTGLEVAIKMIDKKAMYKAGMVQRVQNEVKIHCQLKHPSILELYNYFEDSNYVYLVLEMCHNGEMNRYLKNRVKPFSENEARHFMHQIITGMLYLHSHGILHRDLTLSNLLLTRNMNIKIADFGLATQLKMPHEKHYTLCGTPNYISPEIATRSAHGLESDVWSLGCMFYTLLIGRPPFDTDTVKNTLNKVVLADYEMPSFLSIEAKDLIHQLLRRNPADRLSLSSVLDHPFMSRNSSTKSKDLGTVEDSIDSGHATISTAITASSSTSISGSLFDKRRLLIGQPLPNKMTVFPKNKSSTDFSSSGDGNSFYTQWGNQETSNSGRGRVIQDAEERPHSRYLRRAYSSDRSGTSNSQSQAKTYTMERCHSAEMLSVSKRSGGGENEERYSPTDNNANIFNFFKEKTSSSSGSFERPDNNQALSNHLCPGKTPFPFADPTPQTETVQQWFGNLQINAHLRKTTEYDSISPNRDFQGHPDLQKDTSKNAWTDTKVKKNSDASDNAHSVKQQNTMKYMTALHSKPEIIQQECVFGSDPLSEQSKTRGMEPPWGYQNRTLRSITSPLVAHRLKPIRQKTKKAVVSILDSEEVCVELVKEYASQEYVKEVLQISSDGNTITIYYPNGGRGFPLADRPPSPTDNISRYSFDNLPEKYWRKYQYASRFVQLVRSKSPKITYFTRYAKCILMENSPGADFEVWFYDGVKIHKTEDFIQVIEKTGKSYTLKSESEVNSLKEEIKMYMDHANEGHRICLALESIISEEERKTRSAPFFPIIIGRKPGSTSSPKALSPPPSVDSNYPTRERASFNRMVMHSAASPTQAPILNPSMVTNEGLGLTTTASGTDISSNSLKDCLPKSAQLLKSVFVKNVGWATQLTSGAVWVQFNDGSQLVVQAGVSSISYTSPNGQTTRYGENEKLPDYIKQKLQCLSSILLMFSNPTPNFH
How it was run: (§1)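 Binding-competition screen on the KINOMEscan platform, run by the provider, with the test compound at 1 μM. Readout is percent of control: (test signal − positive control signal)/(negative control signal − positive control signal) × 100. The DMSO negative control is set as 100% Ctrl and a control compound as 0% Ctrl. Lower values mean stronger hits.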

[2] = target: Cyclin-dependent kinase 16 (Homo sapiens) (UniProt Q00536); test: Inhibition of wild-type human partial length PCTK1 (G160 to A474 residues) expressed in mammalian expression system at 1 uM by Kinomescan method; how it was run: as §1
Chain of Cyclin-dependent kinase 16 (Homo sapiens) (Q00536 whole entry, the tested form may be a part): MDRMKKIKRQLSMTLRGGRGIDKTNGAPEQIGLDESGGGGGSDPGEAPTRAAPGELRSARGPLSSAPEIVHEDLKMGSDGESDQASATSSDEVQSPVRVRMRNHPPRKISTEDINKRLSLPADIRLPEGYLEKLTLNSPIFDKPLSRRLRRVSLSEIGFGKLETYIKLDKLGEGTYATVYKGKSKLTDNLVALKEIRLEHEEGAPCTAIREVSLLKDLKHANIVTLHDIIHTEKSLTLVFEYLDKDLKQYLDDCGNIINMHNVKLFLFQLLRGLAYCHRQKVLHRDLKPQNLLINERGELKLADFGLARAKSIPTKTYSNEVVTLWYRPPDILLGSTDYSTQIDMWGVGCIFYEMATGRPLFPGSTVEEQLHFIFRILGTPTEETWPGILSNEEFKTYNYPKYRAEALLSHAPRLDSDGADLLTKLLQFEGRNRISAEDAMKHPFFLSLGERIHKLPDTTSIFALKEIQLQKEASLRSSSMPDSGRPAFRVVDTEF

[3] = target: Serine/threonine-protein kinase RIO2 (Homo sapiens) (UniProt Q9BVS4); test: Inhibition of wild-type human partial length RIOK2 (M1 to D313 residues) expressed in mammalian expression system at 1 uM by Kinomescan method; how it was run: as §1
Chain of Serine/threonine-protein kinase RIO2 (Homo sapiens) (Q9BVS4 whole entry, looked up, the tested form may be a part): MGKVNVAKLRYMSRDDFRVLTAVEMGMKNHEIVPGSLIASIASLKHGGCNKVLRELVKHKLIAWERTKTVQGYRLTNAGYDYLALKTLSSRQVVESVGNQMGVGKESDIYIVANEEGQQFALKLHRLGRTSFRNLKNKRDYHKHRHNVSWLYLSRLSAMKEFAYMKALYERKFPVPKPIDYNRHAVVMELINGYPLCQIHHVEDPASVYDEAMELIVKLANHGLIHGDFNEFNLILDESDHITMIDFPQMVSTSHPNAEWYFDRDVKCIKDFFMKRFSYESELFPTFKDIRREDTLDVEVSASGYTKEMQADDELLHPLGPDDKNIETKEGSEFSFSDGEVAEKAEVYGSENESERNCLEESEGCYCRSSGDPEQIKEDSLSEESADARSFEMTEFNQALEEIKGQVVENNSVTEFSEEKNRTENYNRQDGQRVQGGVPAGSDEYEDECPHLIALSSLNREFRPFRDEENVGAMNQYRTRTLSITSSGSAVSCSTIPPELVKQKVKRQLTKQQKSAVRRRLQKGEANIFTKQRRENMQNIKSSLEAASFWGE

Measured: inhibition

O=C(Nc1ccc2[nH]nc(-c3ccc4[nH]ccc4c3)c2c1)c1c(Cl)cccc1Cl
inactive: all assays above
